Compound activity from PubChem.
Runt-SMMHC FRET = blocks binding of human RUNX1 Runt domain to CBFb-SMMHC. Cerulean-Runt/Venus-CBFb-SMMHC FRET ratio 530/480, 1 h. inhibition, % at 20 µM. 220,000 tested, 0.74% active. AID 1434;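 active means mean inhibition across duplicate retests at 20 µM reaching about 50%, limit read from the data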;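 further: 0% = DMSO wells and 100% = wells with excess untagged CBFb-SMMHC; inhibitors lower the FRET ratio by blocking Runt binding to CBFb-SMMHC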
Target sequence (Q01196 whole entry, looked up, the tested form may be a part): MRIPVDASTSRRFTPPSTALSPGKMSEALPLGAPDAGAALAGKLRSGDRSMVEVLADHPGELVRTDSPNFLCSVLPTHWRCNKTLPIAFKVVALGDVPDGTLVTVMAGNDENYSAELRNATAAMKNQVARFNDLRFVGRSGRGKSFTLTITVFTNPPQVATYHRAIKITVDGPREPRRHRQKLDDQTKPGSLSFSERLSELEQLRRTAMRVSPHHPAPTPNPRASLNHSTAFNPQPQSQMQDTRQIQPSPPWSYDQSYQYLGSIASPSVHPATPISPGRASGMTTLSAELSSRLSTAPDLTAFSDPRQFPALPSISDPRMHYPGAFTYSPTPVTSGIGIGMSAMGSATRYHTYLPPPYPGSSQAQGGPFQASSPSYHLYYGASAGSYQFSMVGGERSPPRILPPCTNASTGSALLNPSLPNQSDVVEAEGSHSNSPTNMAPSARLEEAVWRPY
Target sequence (Q13951 whole entry, looked up, the tested form may be a part): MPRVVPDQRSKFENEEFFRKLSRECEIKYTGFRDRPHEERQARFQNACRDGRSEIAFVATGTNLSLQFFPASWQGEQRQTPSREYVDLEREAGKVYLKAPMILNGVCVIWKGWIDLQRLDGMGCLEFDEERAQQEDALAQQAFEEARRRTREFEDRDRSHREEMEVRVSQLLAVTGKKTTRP
RanGTP-Imp inh = inhibitors of RanGTP-importin-beta interaction, primary screen, biochemical, FRET, CFP-Ran, YFP-importin-beta, homogeneous | 300,000 tested, 1.1% active | AID 2216 | cell-free CFP-Ran/YFP-importin-beta FRET ratio | inhibition, % (no concentration beside the values);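 active means more than half of the replicate wells show a fall in the fluorescence ratio signal beyond about 16%, limit read from the data, passing the limit was not always enough; inconclusive means exactly half of the replicate wells pass the set limit; inactive means fewer than half of replicates pass the limit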;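 further: 0% = DMSO wells and 100% = Ran loaded with GDP instead of GTP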
Runt-CBFb FRET = Runt domain-CBFb interaction inhibition; inhibition, % at 20 µM; Cerulean-Runt/Venus-CBFb FRET ratio 530/480, 1 h; AID 1496; 220,000 tested, 0.46% active;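 active means inhibition over about 50% at 20 µM in the single-dose screen, limit read from the data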;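 further: 0% = DMSO wells and 100% = excess unlabeled CBFb competitor control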
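test system = Cerulean-Runt domain fusion protein, energy donor | probe or stimulus = Venus-CBFb binding partner, 100 nM | incubation = two 1 h room-temperature incubations shielded from light | detection = fluorescence energy transfer, 422 nm excitation, 530/480 nm emission | measure = loss of energy transfer signal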
CaV13 FRET inh = Primary screen for inhibitors of IQ motif and Ca2+-dependent inactivation inhibitor domain binding in CACNA1D, Förster resonance energy transfer in living cells, … | 340,000 tested, 0.098% active | inhibition, % at 12.3 µM | HEK cells, CFP/YFP FRET ICDI-IQ, plate reader, 10 min; percent FRET-ratio fall versus neutral wells | AID 743397;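 active means mean replicate inhibition of at least 30% and at least 1% of replicates passing that level; inconclusive means only one of the two criteria is met; inactive means neither criterion is met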;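 further: 0% = median of the neutral control wells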
YIC counter = counter-screen for RanGTP-importin-beta inhibitors: YIC FRET probe; Purified YIC probe, intramolecular FRET ratio YFP/CFP; IC50, µM; shares compounds with RanGTP-Imp inh; AID 435026; 1,000 tested, 40% active;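 active means fitted half-maximal inhibitory concentration no more than tenfold above the top dose tested; inconclusive means flat fit with 30 to 70% activity, or poor fit; inactive means half-maximal concentration beyond tenfold above the top dose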
Active calls of the source: *; ? = inconclusive; nt = not tested or not shown. A selection: hits, their analogues and other compounds. The true share with any hit is near 1.2%.

SMILES	Runt-SMMHC FRET	RanGTP-Imp inh	Runt-CBFb FRET	CaV13 FRET inh	YIC counter
COc1ccccc1N(CC(=O)NC(C)(C)C)C(=O)c1ccc(Cl)nc1	-2	1	1	-3	nt
O=C(Nc1ccccc1F)c1ccc(CN2CCc3ccccc3C2)cc1	nt	?	nt	-1	nt
O=C(CN(C(=O)CCC(=O)Nc1nccs1)c1ccccc1F)NCc1ccc(F)cc1	nt	-1	nt	-7	nt
CCOC(=O)c1ccccc1NC(=O)CSc1nc2ccccc2c(=O)n1CCCN1CCOCC1	nt	nt	nt	-3	nt
CC(C)Cc1ccc(CN2CCC(n3nccc3NC(=O)C3CCCC3)CC2)cc1	nt	22*	nt	nt	>50
COc1ccc2c(CC#N)c[nH]c2c1	-6	31*	-1	-3	>50
Cc1ccc(CNC(=O)C2(C)CCN2C(=O)Cc2ccc(C(C)(C)C)cc2)cc1 (centres undefined)	nt	nt	nt	-4	nt
C=CCn1c(SCC2CCCCO2)nc2sc(CC)cc2c1=O (centres undefined)	3	-2	-3	3	nt
Cc1cc(C)c(S(=O)(=O)N(C)CC(N)=O)c(C)c1	-6	17*	-2	-5	>50
CC(Oc1cc2oc(=O)cc(-c3ccccc3)c2cc1Cl)C(=O)NCC1CCC(C(=O)O)CC1 (centres undefined)	nt	6	nt	nt	nt
O=[N+]([O-])c1ccc(Nc2c3ccccc3nc3ccccc23)cc1	23	25*	48	-3	>50
CCOC(=O)c1cc2c(ccn2C)n1CC(=O)N1CCC(Cc2ccccc2)CC1	-13	-1	36	nt	nt
CC1CCCN(c2nc3ccccc3nc2C(C#N)C(=O)OC2CCCCC2)C1 (centres undefined)	-45	nt	-1	nt	nt
O=c1cc(N2CCC3(CC2)OCCO3)[nH]c(=O)n1-c1ccc(Br)cc1	2	17*	0	nt	>50
O=C(Cc1cccs1)Nc1cccc(C(=O)Nc2ccc(C(=O)O)cc2)c1	0	0	0	-4	nt
CC(C)OCCCNC(=O)CCSc1ccc(Cl)cc1	-2	27*	1	-7	>50
COc1ccc(N2Cc3ccccc3/C2=N\C(=O)Nc2ccccc2)cc1	-2	17*	-2	nt	>50
CCSc1nc2ccc(N3C(=O)C4C5C=CC(C5)C4C3=O)cc2s1 (centres undefined)	3	4	-3	-18	nt
Oc1cc(O)cc(C=Cc2ccc(O)c(O)c2)c1	nt	nt	nt	-11	nt
COc1ccc(Cc2nnc(NC(=O)c3cccc(F)c3)s2)cc1OC	nt	?	nt	-2	nt
Cc1cnc(=O)[nH]c1SCC(=O)c1ccc(F)cc1	nt	16*	nt	-14	>50
CCc1ccc(NC(=O)COC(=O)Cn2cnc3ccccc32)cc1	nt	nt	nt	-7	nt
CCN1CCN(Cc2ccc(NC(=O)c3ccc(C)c(/C=C/c4cnc(Nc5cc(N6CCNCC6)nc(C)n5)cn4)c3)cc2C(F)(F)F)CC1	nt	31*	nt	nt	17*
NNc1ccc(Cl)nn1	-5	2	1	-2	nt
N#Cc1c(N)[nH]c(=S)c(C#N)c1-c1ccccc1	62	31*	39	-4	>50
SMILES	Runt-SMMHC FRET	RanGTP-Imp inh	Runt-CBFb FRET	CaV13 FRET inh	YIC counter
COc1ccc(-c2csc3ncnc(N4CCN(c5ccc(OC)cc5)CC4)c23)cc1	nt	22*	nt	nt	>50
C[C@@H]1CN([C@H](C)CO)C(=O)c2cccc(NC(=O)c3ccc(-c4nccs4)cc3)c2O[C@@H]1CN(C)CC1CC1	nt	nt	nt	nt	>50
COc1c2ccccc2nc2ccccc12	nt	41*	nt	0	14*
CCC(C(=O)N1CCc2cc(OC)c(OC)cc2C1)c1ccccc1 (centres undefined)	1	1	1	-6	nt
CN(C1=NS(=O)(=O)c2ccccc21)c1ccc(OC(=O)c2ccccc2F)cc1	nt	nt	nt	-7	nt
CC(C)c1ccc(NC(=O)C2(C)Cc3c(-c4cccc(C(N)=O)c4)ccnc3O2)cc1 (centres undefined)	nt	nt	nt	-5	nt
COc1cc(NC(=O)c2cc(-c3ccc(C)cc3)on2)cc(OC)c1OC	nt	2	nt	-1	nt
CN(CC(=O)Nc1ccccc1Cl)C(=O)CSc1nncn1C	nt	1	nt	-5	nt
Cc1cccn2c(=O)c3cc(C(=O)NCCN4CCOCC4)n(C)c3nc12	nt	4	nt	-5	nt
